Results from ChEMBL document CHEMBL1124334, “Hypolipidemic 2-[4-(1,1-dimethylethyl)phenyl]-4H-3,1-benzoxazin-4-ones. Structure-activity relationships of a novel series of high-density lipoprotein elevators” (1989).

Key:
Type in all cases: functional
Rattus norvegicus [1] = organism: Rattus norvegicus; assay: Change in plasma triglycerides in normocholesterolemic rats at 0.2 % composition of dose with diet given in a period of 3 days.
Procedure, shortened: (§1)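 Young male Wistar rats (120–150 g) fed basal powdered rodent diet ad libitum, with compound mixed into the diet at 0.2% w/w for 3 or 7 days. Plasma triglyceride and total cholesterol were then measured by standard enzymatic methods. Results are % change relative to controls.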

Rattus norvegicus [2] = assay: Percent change in plasma total cholesterol in cholesterol-fed rats at 200 mg/kg dose given in a period of 3 days
Procedure, shortened: (§2)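 Young male Wistar rats (120–150 g), groups of eight, fed ad libitum rodent diet with 0.5% w/w cholesterol and 0.25% cholic acid for 10 days. Compound suspended in 0.5% w/w tragacanth mucilage and given daily by stomach tube over the final 3 days; controls got vehicle. After overnight starvation, rats were killed 3 h post final dose and cardiac blood taken into heparin.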

Rattus norvegicus [3] = organism: Rattus norvegicus; assay: Change in plasma total cholesterol in normocholesterolemic rats at 0.2 % composition of dose with diet given in a period of 3 days.; procedure, shortened: as §1
Rattus norvegicus [4] = assay: Percent change in plasma triglycerides in cholesterol-fed rats at 200 mg/kg dose given in a period of 3 days; procedure, shortened: as §2
Rattus norvegicus [5] = assay: Percent change in plasma HDL cholesterol in cholesterol-fed rats at 200 mg/kg dose given in a period of 3 days; procedure, shortened: as §2
Rattus norvegicus [6] = assay: Ratio of plasma HDL cholesterol/total cholesterol at 200 g/kg for 3 days; details: in the assay text read “200 mg/kg” for “200 g/kg”; procedure, shortened: as §2
Rattus norvegicus [7] = organism: Rattus norvegicus; assay: The compound was tested for % change in plasma triglycerides in normocholesterolemic rats at 0.2 % composition of dose with diet given in a period of 7 days; procedure, shortened: as §1
Rattus norvegicus [8] = organism: Rattus norvegicus; assay: The compound was tested for % change in plasma total cholesterol in normocholesterolemic rats at 0.2 % composition of dose with diet given in a period of 7 days; procedure, shortened: as §1
[9] = Ratio of plasma HDL cholesterol/total cholesterol at 25 mg/kg for 3 days; details: dose 200 mg/kg; in the assay text read “200 mg/kg” for “25 mg/kg”; procedure, shortened: as §2

| SMILES | Change (Rattus norvegicus [1]) [%] | Change (Rattus norvegicus [2]) [%] | Change (Rattus norvegicus [3]) [%] | Change (Rattus norvegicus [4]) [%] | Change (Rattus norvegicus [5]) [%] | Change in HDL/total cholesterol ratio (Rattus norvegicus [6]) | Change (Rattus norvegicus [7]) [%] | Change (Rattus norvegicus [8]) [%] | Ratio [9] | Ratio (Rattus norvegicus [6]) |
| --- | --- | --- | --- | --- | --- | --- | --- | --- | --- | --- |
| CC(C)(C)c1ccc(-c2nc3ccc(NS(C)(=O)=O)cc3c(=O)o2)cc1 | -8 | -16 | -3 | 6 | 22 | 27 |  |  |  |  |
| CC(C)(C)c1ccc(-c2nc3ccc(I)cc3c(=O)o2)cc1 |  | -26 |  | -3 | 17 | 50 | -35 | -48 |  |  |
| CC(C)(C)c1ccc(-c2nc3ccccc3c(=O)o2)cc1 |  | -41 |  | -26 | 49 | 131 | -32 | -24 |  |  |
| Cc1ccc2nc(-c3ccc(C(C)(C)C)cc3)n(C)c(=O)c2c1 | -3 | 2 | 2 | 8 | 6 | -5 |  |  |  |  |
| CC(C)(C)c1ccc(C(=O)Nc2ccc(Br)cc2C(=O)O)cc1 | -20 | -29 | -56 | -26 | 24 | 70 |  |  |  |  |
| CC(C)(C)c1ccc(-c2nc3ccc(C(F)(F)F)cc3c(=O)o2)cc1 | -45 | -18 | -40 | -6 | -8 | 11 |  |  |  |  |
| Cc1ccc2nc(-c3ccccc3C(C)(C)C)oc(=O)c2c1 |  | -6 |  | -25 | -3 |  | -13 | -11 | 6 |  |
| CCOC(=O)C(C)(C)Oc1ccc(Cl)cc1 [CLOFIBRATE] |  | -30 |  | -10 | -10 | 8 | -48 | -27 |  |  |
| CC(C)(C)c1ccc(-c2nc3ccc(Cl)cc3c(=O)o2)cc1 |  | -18 |  | -30 | 16 | 31 | -36 | -31 |  |  |
| CC(C)(C)c1ccc(-c2nc3ccc(NS(=O)(=O)c4ccccc4)cc3c(=O)o2)cc1 | 27 | 7 | 5 | -7 | 30 | 35 |  |  |  |  |
| Cc1ccc2nc(Cc3ccc(C(C)(C)C)cc3)oc(=O)c2c1 |  | 1 |  | 27 | -19 | -27 |  |  |  |  |
| CC(C)(C)c1ccc(C(=O)Nc2ccc(Br)cc2C(N)=O)cc1 | 29 | -8 | 4 | -11 | -1 | 4 |  |  |  |  |
| COC(=O)c1ccc2nc(-c3ccc(C(C)(C)C)cc3)oc(=O)c2c1 | -13 | 29 | -2 | 0 | 18 | -4 |  |  |  |  |
| Cc1ccc2nc(-c3ccc(C(C)(C)C)cc3)nc(O)c2c1 | 28 | -17 | 1 | -18 | 24 | 25 |  |  |  |  |
| Cc1ccc2nc(-c3cccc(C(C)(C)C)c3)oc(=O)c2c1 |  | 43 |  | 22 | 50 |  | 25 | -4 | 3 |  |
| COc1ccc2nc(-c3ccc(C(C)(C)C)cc3)oc(=O)c2c1 | -52 | -28 | -48 | -26 | 21 |  |  |  |  | 52 |

| SMILES | Change (Rattus norvegicus [1]) [%] | Change (Rattus norvegicus [2]) [%] | Change (Rattus norvegicus [3]) [%] | Change (Rattus norvegicus [4]) [%] | Change (Rattus norvegicus [5]) [%] | Change in HDL/total cholesterol ratio (Rattus norvegicus [6]) | Change (Rattus norvegicus [7]) [%] | Change (Rattus norvegicus [8]) [%] | Ratio [9] | Ratio (Rattus norvegicus [6]) |
| --- | --- | --- | --- | --- | --- | --- | --- | --- | --- | --- |
| Cc1ccc2nc(-c3ccc(C(C)C)cc3)oc(=O)c2c1 | 7 | -26 | -11 | -17 | 33 |  |  |  | 79 |  |
| Cc1ccc2nc(-c3ccccc3)oc(=O)c2c1 |  | -2 |  | -4 | -2 |  | -1 | -12 | 4 |  |
| CN(C(=O)c1ccc(C(C)(C)C)cc1)c1ccc(Br)cc1C(=O)O | 10 | -22 | -10 | -13 | 33 | 59 |  |  |  |  |
| O=C(O)c1cccnc1 [NIACIN] |  | -29 |  | -39 | 20 |  | -3 | -4 |  | 63 |
| CC(C)(C)c1ccc(-c2nc3ccc(C(C)(C)C)cc3c(=O)o2)cc1 | -17 | 63 | -15 | 52 | 30 | -17 |  |  |  |  |
| CCCCCCCCc1ccc2nc(-c3ccc(C(C)(C)C)cc3)oc(=O)c2c1 | -14 | -9 | -1 | -7 | 35 | 29 |  |  |  |  |
| CC(C)(C)c1ccc(-c2nc3ccc(-c4ccccc4)cc3c(=O)o2)cc1 | 1 | -8 | 0 | 0 | 60 | 74 |  |  |  |  |
| CNc1nc(-c2ccc(C(C)(C)C)cc2)nc2ccc(C)cc12 |  | 27 |  | 79 | 10 | -12 |  |  |  |  |
| CCCCc1ccc2nc(-c3ccc(C(C)(C)C)cc3)oc(=O)c2c1 | -32 | -4 | -3 | 22 | 65 | 69 |  |  |  |  |
| CC(C)(C)c1ccc(C(=O)O)cc1 |  | -62 |  | -38 | -50 | 60 | -41 | -38 |  |  |
| COC(=O)c1cc(C)ccc1NC(=O)c1ccc(C(C)(C)C)cc1 | -8 | -20 | -4 | 68 | 25 | 46 |  |  |  |  |
| COC(=O)c1cc(Br)ccc1NC(=O)c1ccc(C(C)(C)C)cc1 | -7 | -49 | -34 | -22 | -7 | 70 |  |  |  |  |
| CC(C)(C)c1ccc(-c2nc3ccc(N)cc3c(=O)o2)cc1 | 1 | -25 | 4 | -11 | 4 | 25 |  |  |  |  |
| CN(C)c1ccc2nc(-c3ccc(C(C)(C)C)cc3)oc(=O)c2c1 | -12 | -4 | 10 | 16 | 26 | 22 |  |  |  |  |
| CC(C)(C)c1ccc(-c2nc3ccc([N+](=O)[O-])cc3c(=O)o2)cc1 |  | -23 |  | -19 | -8 | 13 | -27 | 1 |  |  |
